Bioassay records from PubChem.
Shown are actives, neighbours in structure and some others; about 3.5% of the full set was active somewhere.
RGS4 pot: potentiators or activators of RGS4. HEK293 M3R/inducible RGS4, carbachol calcium flux Fluo4; stronger effect = lower value. actives 0.92% (n = 310,000). B-score at 10 µM;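 active = B-score of the integrated calcium signal more than 4 SD below the library mean, with starting fluorescence not abnormally high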;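 also: negative B-score means reduced calcium response which marks RGS4 activation or potentiation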
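Assay system: Inducible-RGS4 HEK293 cells carrying M3 receptor | Schedule: Compound preincubation 20 min at room temperature before agonist | Signal: Kinetic calcium fluorescence imaging with Fluo4-AM dye, 2 µM | Read-out basis: B score from integrated fluorescence ratio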
MrgX1 agonist: agonists of human MrgX1 receptor. actives 0.44% (n = 310,000). Q96LB2. MrgX1-HEK293 cells, Fluo-4 calcium fluorescence, agonist mode; stronger effect = higher value. B-score at 10 µM;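 active = calcium response B-score plate-corrected fluorescence ratio at least 3 library SD, with starting fluorescence B-score inside 5 SD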
Target sequence (Q96LB2 whole entry, looked up): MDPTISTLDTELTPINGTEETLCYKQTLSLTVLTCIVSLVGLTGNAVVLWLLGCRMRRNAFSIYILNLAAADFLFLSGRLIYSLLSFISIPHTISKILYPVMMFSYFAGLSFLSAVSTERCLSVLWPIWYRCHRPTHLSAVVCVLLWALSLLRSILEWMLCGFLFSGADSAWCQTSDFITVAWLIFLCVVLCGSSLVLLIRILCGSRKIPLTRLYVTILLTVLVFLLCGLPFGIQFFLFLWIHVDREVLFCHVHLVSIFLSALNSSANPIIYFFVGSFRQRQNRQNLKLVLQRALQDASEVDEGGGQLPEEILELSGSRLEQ
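Test system: HEK293 cells stably expressing human MrgX1 receptor; Input: fifteen thousand cells per well; Dosing: compound delivered in addition one of three; Schedule: overnight seeding, then 1 h dark dye loading; Technique: Fluo-4 NW calcium fluorescence; Measure: B-scored fluorescence response ratio; Controls: positive and negative controls per plate.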
MrgX1 allo act: allosterically activates human MrgX1 receptor signaling. Q96LB2. MrgX1-HEK293, Fluo-4 calcium flux, FDSS; stronger effect = higher value. B-score at 10 µM. actives 0.63% (n = 310,000). AID 588675;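 active = plate-corrected calcium response at least 3 library SD above typical, normal starting fluorescence, not activating the receptor alone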;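 also: compound read alongside a low EC10 to EC30 dose of BAM8-22 agonist; peak minus trough fluorescence over baseline measured at the second addition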
RGS4 block: human RGS4 inhibition | P49798 | HEK293 M3R/RGS4 inducible, Fluo-4 calcium flux; stronger effect = higher value; triggered by carbachol at its EC20 | B-score at 10 µM | actives 0.45% (n = 310,000);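 active = B-score, a plate-corrected calcium signal, over three deviations above library mean, with baseline fluorescence within five deviations of library mean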;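 also: RGS4 expression induced by doxycycline in cells with stable M3 receptor; B-score is computed from the integrated fluorescence ratio over baseline after carbachol; higher B-score means a larger calcium signal and so more RGS4 inhibition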
Target sequence (P49798 whole entry, looked up): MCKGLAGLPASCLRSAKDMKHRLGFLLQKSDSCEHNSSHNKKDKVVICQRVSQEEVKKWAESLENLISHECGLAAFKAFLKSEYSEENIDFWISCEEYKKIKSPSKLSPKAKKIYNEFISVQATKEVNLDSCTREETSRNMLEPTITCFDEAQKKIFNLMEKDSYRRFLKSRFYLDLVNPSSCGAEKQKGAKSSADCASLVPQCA
MrgX1 antagonist: antagonists of human MrgX1 receptor; Q96LB2; MRGX1-HEK293 calcium flux, Fluo-4, BAM8-22 antagonism; stronger effect = lower value; B-score at 10 µM; actives 1.3% (n = 310,000); AID 588676;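 active = calcium-response B-score plate-corrected more than 3 library SD below zero, starting fluorescence within 5 deviations, no agonist response on first addition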;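 also: peak minus trough fluorescence over baseline after final BAM8-22 challenge near maximal dose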
RGS4 activ val: confirmation of RGS4 activators; shares compounds with RGS4 pot; HEK293 M3R/RGS4 inducible, carbachol calcium flux Fluo4; inhibition, % at 10 µM; actives 89% (n = 1,100);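 active = inhibition above 3 SD of the buffer control wells, cut at about 41% in these data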;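 also: signal is the integrated peak-minus-minimum Fluo4 fluorescence over baseline ratio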
M3R Ca counter: activity in cells without induced RGS4 expression | HEK293 M3R non-induced RGS4, Fluo4 calcium flux; after carbachol challenge at its EC90 | actives 82% (n = 1,100) | shares compounds with RGS4 pot | inhibition, % at 10 µM;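 active = inhibition exceeding 3 SD of buffer-only control wells, cut at about 26% in these data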;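 also: percent drop in integrated peak-minus-baseline over baseline Fluo4 ratio after carbachol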
Hits are given with their value; . = inactive; / = no result shown; ! = not confirmed by another sample.

SMILES | RGS4 pot | MrgX1 agonist | MrgX1 allo act | RGS4 block | MrgX1 antagonist | RGS4 activ val | M3R Ca counter
Cc1nc(NS(=O)(=O)c2ccccc2)sc1C(C)(C)C | . | . | . | . | . | / | /
CSc1ccc(CN2CCN(C3CCCC3)C(CCO)C2)cc1 (stereo not given) | -8.9 | . | . | . | . | 88 | 60
O=c1c2ccccc2sn1-c1ccc(S(=O)(=O)N2CCCC2)cc1 | . | . | . | . | . | / | /
CCc1ccc(NC(=O)CCc2nc3cccnc3n2Cc2ccc(OC)cc2)cc1 | -8 | . | . | . | . | . | .
CN(CC/C=C1/c2ccccc2CSc2ccccc21)CCCO | -9.5 | . | . | . | . | 91 | 65
Cc1ccc(C(=O)NNC(=O)c2cccc(C)c2)cc1 | . | . | . | . | . | / | /
Cc1noc(C)c1S(=O)(=O)N(CC(=O)NCc1ccc2c(c1)OCO2)c1ccc(C(C)C)cc1 | -8.3 | . | . | . | . | . | .
CCOc1ccccc1NC(=O)C1C2CCC3C(CCC21)C3(Cl)Cl (stereo not given) | -7.9 | . | . | . | . | . | .
CCN(CC)CCCNC(=O)c1oc2ccc(S(=O)(=O)N3CC(C)CC(C)C3)cc2c1C (stereo not given) | . | . | . | . | . | / | /
CCOC(=O)c1sc(Nc2nc3c(OC)cccc3s2)nc1C | -7.8 | . | . | . | . | 93 | 79
O=C(CCN1C(=O)C2C3C=CC(C4CC34)C2C1=O)Oc1ccccc1 (stereo not given) | . | . | . | . | . | / | /
Brc1ccc(/C=N/Nc2ccc3ccccc3n2)cc1 | . | . | . | . | . | / | /
C/C=C1\COC(C(=O)NCc2ccccc2)(C(F)(F)F)C=C1C=C(C)C (stereo not given) | -7.8 | . | . | . | . | 92 | 93
CC1CCC(C(C)C)C(OC(=O)Cn2c(-c3ccc(Br)cc3)[n+](C)c3ccccc32)C1 (stereo not given) | -11 | . | . | . | -6! | 94 | 81
C(=N\Nc1nc(-c2ccccc2)cs1)/c1ccncc1 | . | . | . | . | . | / | /
Cc1ccc(S(=O)(=O)NCC(=O)NCCc2c[nH]c3ccccc23)cc1C | . | . | . | . | . | / | /
CCOC(=O)c1sc(Nc2ccccc2)nc1C | . | . | . | . | . | / | /
O=C(Cn1c(NCCO)nc2ccccc21)NCCc1ccccc1 | . | . | . | . | . | / | /
O=C(Nc1ccc(Cl)c(S(=O)(=O)N2CCOCC2)c1)c1ccc(OCC2CCCO2)cc1 (stereo not given) | -11 | . | . | . | -11 | 94 | 79
O=C(N/N=C/c1ccccc1)c1[nH]c2ccc(Br)cc2c1-c1ccccc1 | . | . | . | . | . | / | /
CCn1c(-c2cc(-c3ccc(C)c(C)c3)nc3ccccc23)n[nH]c1=S | . | . | . | . | . | / | /
CCOc1cnc(-c2c(-c3c(Cl)cccc3Cl)noc2C)o1 | -8.5 | . | . | . | . | 90 | 61
CCOC(=O)c1c(C)[nH]c(C(=O)OCc2ccccc2)c1C | . | . | . | . | . | / | /
Cc1ccc(/C=N/N2CCN(Cc3ccccc3)CC2)cc1 | . | . | . | . | . | / | /
Cc1ccccc1S(=O)(=O)Cc1ccc(C(=O)NC(C)c2ccc3c(c2)OCCO3)o1 (stereo not given) | . | . | . | . | . | / | /
SMILES | RGS4 pot | MrgX1 agonist | MrgX1 allo act | RGS4 block | MrgX1 antagonist | RGS4 activ val | M3R Ca counter
COc1cccc(CNC(=O)CCC2CCCN(c3cc(C)nc(N(C)C)n3)C2)c1 (stereo not given) | -11 | . | . | . | . | 90 | 72
CC1CCCN1CC#CC(O)(c1ccccc1)c1ccccc1 (stereo not given) | -7.9 | . | . | . | . | 90 | 92
CCC(=O)Nc1nonc1-c1nc2ccccc2n1N(C(=O)CC)C(=O)CC | -8.6 | . | . | . | . | . | .
O=C(O)c1ccccc1-c1ccccc1C(=O)NNc1ccc([N+](=O)[O-])cc1 | . | . | . | . | . | / | /
C[n+]1c2n(c3ccccc31)N=C(c1cc(C(C)(C)C)c(O)c(C(C)(C)C)c1)CS2 | -13 | . | . | . | -8.6 | 94 | 83
Nc1ccc(C(=O)Nc2nccs2)cc1 | . | . | . | . | . | / | /
OCCCCNCc1ccc(OCc2ccccc2)cc1 | -7.8 | . | . | . | . | 60 | 84
CC1=C(C(=O)OCC2CCCO2)C(c2ccccc2)C2=C(CC(C)(C)CC2=O)N1 (stereo not given) | -8.2 | . | . | . | . | . | .
O=C1CC(c2ccco2)Cc2nc(N3CCN(Cc4ccc5c(c4)OCO5)CC3)ncc21 (stereo not given) | -8.94 | . | . | . | . | 88.5 | 65.3
CCCCn1c(-c2csc(CC)c2)n[nH]c1=S | -8 | . | . | . | . | 88 | 55
COc1ccc(N2C(=O)[C@H]3[C@@H](C2=O)C2c4ccccc4C=NN2[C@H]3C(=O)C(C)(C)C)cc1 (stereo not given in full) | . | . | . | . | . | / | /
CCN(C(=O)CSc1nnc(CNc2cccc(OC)c2)n1C1CCCCC1)C1CCS(=O)(=O)C1 (stereo not given) | . | . | . | . | . | / | /
Cc1csc(NC(=O)c2c(O)c3c(n(CC(C)C)c2=O)CCCC3)n1 | -8.9 | . | . | . | . | 57 | .
Cc1ccccc1Cc1c(C)nc2nc(SCC(=O)NCCCN3CCCCC3)nn2c1C | -9.6 | . | . | . | . | 74 | 43
CCOC(=O)c1c(NC(=O)CSc2nnnn2-c2ccc3c(c2)OCCO3)sc(C)c1C | -9.5 | . | . | . | . | 84 | 32
Cc1ccc(CN2CCCN(C)CC2)c(C)c1 | . | . | . | . | . | / | /
CCOC(=O)c1cnc2ccc(OCC)cc2c1N1CCN(c2ccccc2OC)CC1 | -9.1 | . | . | . | . | 93 | 93
CCOC(=O)Cc1csc(NC(=O)Nc2ccc(Cl)cc2)n1 | . | . | . | . | . | / | /
CCCOc1ccccc1C1CC(=O)NC(C)=C1C(=O)OCC(C)C (stereo not given) | . | . | . | . | . | / | /
O=C(Nc1ccc2c(c1)OCCO2)c1cccnc1 | -8.1 | . | . | . | . | . | .
Cc1cc(SCC(=O)c2ccccc2)n2nc(C)nc2n1 | -9 | . | . | . | . | . | .
Cc1cccc(-c2cc(C(=O)Nc3cccnc3)c3ccccc3n2)c1 | -9.5 | . | . | . | . | 56 | .
COc1cc(NC(=O)c2cc3ccccc3cc2OC)ccc1NC(=O)c1cccs1 | -9.1 | . | . | . | . | 76 | .
CCC1CCc2c([nH]c3ccccc3c2=O)O1 (stereo not given) | . | . | . | . | . | / | /
